Screens: PubChem, several laboratories
VIM-2 inh: blocks Pseudomonas aeruginosa VIM-2 metallo-beta-lactamase. actives 0.89% (n = 290,000). inhibition, % at 5.6 µM. purified VIM-2, nitrocefin hydrolysis, epi-absorbance fluorescence;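 active = inhibition above the mean of all tested compounds plus 3 SD, cutoff set per screening run, cut at about 7.5% in these data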;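 also: red hydrolysis product quenches plate fluorescence so inhibitors raise well fluorescence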
IMP-1 inhibitor: inhibitors of Pseudomonas aeruginosa IMP-1 metallo-beta-lactamase; purified IMP-1, nitrocefin hydrolysis, epi-absorbance fluorescence; inhibition, % at 5.6 µM; actives 0.45% (n = 290,000); AID 1556;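 active = inhibition above the mean plus 3 SD of all compounds in the same screening run, cut at about 4.5% in these data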
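System: purified recombinant IMP-1 beta-lactamase. Medium: Zinc- and detergent-supplemented HEPES buffer, pH 7.1. Compound: one 5.6 µM dose […]. Schedule: 15 min preincubation plus 25 min reaction at 25 °C. Technique: Epi-absorbance fluorescence, 480 nm excitation, 530 nm emission.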
core dimer inh: blocks dimerization of HCV core protein; actives 0.33% (n = 300,000); inhibition, % at 5 µM; TR-FRET GST/Flag-core106 dimerization, 1536-well;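 active = inhibition above the mean of all tested compounds plus 3 SD, set per screening campaign, cut at about 45% in these data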
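Assay system: GST-tagged and Flag-tagged HCV core protein residues 1-106 / Times: compound-protein-antibody incubation 4 h at 22.5 °C / Signal: time-resolved FRET, ex 340 nm, em 617 and 671 nm / Evaluation: % inhibition based on acceptor/donor emission ratio / Benchmarks: wells lacking GST-core106 and wells with excess unlabelled core106 / Repeats: singlicate, one well per compound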
NadD block: inhibitors of Staphylococcus aureus NadD | inhibition, % at 20 µM | purified NadD enzyme, colorimetric absorbance read-out | actives 0.78% (n = 360,000); in the data active = inhibition above about 26%
A number is an active result; - = inactive; . = not tested or not shown. Most compounds without a hit are left out; they make up all but 1.9% or so of the library.

SMILES	VIM-2 inh	IMP-1 inhibitor	core dimer inh	NadD block
CCOC(=O)c1ccsc1NC(=O)c1ccco1	9.1	-	-	-
O=C1/C(=C/c2cccs2)CCC/C1=C\c1cccs1	-	5.6	-	-
CC(=O)Nc1ccc(Cc2nc3c([nH]2)c(=O)n(C)c(=O)n3C)cc1	-	11.8	-	.
COc1ccc(Nc2cc(C)nc3ccc(OC)cc23)cc1	10.6	-	-	-
Cn1c(O)c(/C=N/NC(=O)c2cc3ccccc3cc2O)c2ccccc21	-	-	-	31
Brc1ccc(C2=Nn3c(nnc3-c3ccncc3)SC2)cc1	9.2	-	.	.
Cc1nc(Nc2ccc(O)cc2)c2c3c(sc2n1)CCCC3	8.4	-	-	-
O=C(/C=C/c1ccccc1)c1ccccn1	9.1	-	-	-
CCOc1ccc(CCN2C(=S)N([C@@H](Cc3ccc(O)cc3)CN3CCC[C@@H]3CN3C(=S)NC[C@@H]3Cc3ccccc3)C[C@@H]2Cc2ccccc2)cc1	.	.	.	-
COCCn1c(C)cc(/C=N/NC(=O)c2cc3ccccc3cc2O)c1C	.	.	.	35
O=C(OCc1cn([C@@H]2CN(CC3CCCCC3)[C@@H](c3ccccc3)C[C@H]2O)nn1)c1ccccc1	.	.	.	-
O=C(N/N=C/c1ccc(Cl)cc1)c1ccc2c(c1)OCO2	-	16.6	-	-
NC(=O)COC(=O)c1cccc2c1-c1ccccc1C2=O	7.9	-	-	-
COc1cc(C2Nc3cccc4cccc(c34)N2)ccc1OC(C)=O	-	-	-	46.6
Cc1ccccc1CN(C)CC(=O)Nc1c(C)cccc1C(C)C	-	-	-	-
CCN(CC)S(=O)(=O)c1cccc(C(=O)Nc2cccc(C)c2)c1	-	-	-	-
Cc1ccc2c(C)c(C(=O)N(C)Cc3nccn3C)oc2c1C	-	-	-	-
CCOC(=O)N1CCc2[nH]c3ccc(C)cc3c2C1	8.8	-	-	-
O=C(N/N=C\C=C\c1ccc(Br)cc1)c1ccc2c(c1)OCO2	-	24.7	-	-
Cc1cc(=O)oc2cc(OCC(=O)NCCCn3ccnc3)ccc12	12	-	-	-
Cc1ccc(CC2(c3ccccc3)NC(=O)NC2=O)cc1 (stereo not drawn)	.	.	.	-
O=C(COc1ccccc1Cl)Nc1ccc(N2CCCC2)cc1	-	-	-	-
COn1c(=O)c(=O)n(O)c2ccccc21	-	-	-	-
CCCCCCC(=O)Nc1nc(C)c(-c2csc(Nc3ccccc3OC)n2)s1	-	-	-	-
O=C(CCS(=O)(=O)c1ccc(Cl)cc1)NC1CCCC1	.	.	.	-
SMILES	VIM-2 inh	IMP-1 inhibitor	core dimer inh	NadD block
O=c1c2ccccc2oc2ccc(NCCCN3CCOCC3)cc12	9.8	-	-	-
Cc1cccn2c(=O)c3cc(C(=O)N4CCN(C(=O)c5ccco5)CC4)n(C)c3nc12	-	-	-	-
O=C(COC(=O)c1ccc(OC(F)(F)F)cc1)NCCN1C(=O)CSC1=O	.	.	.	-
CC(C)Cn1cc(C(=O)NCCCN2CCC(C)CC2)c2c3ccccc3n(C)c2c1=O	.	.	-	-
CC1=C(C#N)C(c2cn(-c3ccccc3)nc2-c2cccs2)C(C#N)=C(C)N1	-	-	-	-
Cc1ccc(C(=O)N/C(=C\c2ccco2)C(=O)NCCCn2ccnc2)cc1	-	8.8	-	-
Fc1cccc(Cc2c(-c3ccccc3)nc3c4ccccc4ccn23)c1	.	.	.	-
COc1ccc(/C(=C/Nc2cccc(Br)c2)C(C)=O)cc1OC	9.9	-	-	-
CCS(=O)(=O)C1=NN2C(=N)/C(=C\c3ccc(OCCOc4cccc(OC)c4)c(OC)c3)C(=O)N=C2S1	-	-	-	-
CCC(C)Sc1ccc([C@H]2N[C@@](CC(C)C)(C(=O)OC)[C@H]3C(=O)N(C)C(=O)[C@@H]23)cc1 (stereo partly drawn)	.	.	-	-
O=c1cc(CSc2n[nH]c(-c3ccncc3)n2)nc2sccn12	-	-	53	-
Cc1snc(SCC(=O)c2ccc([N+](=O)[O-])cc2)c1C#N	9.5	-	.	-
COc1cc2c(cc1NC(=O)CN1C(=O)NC3(CCc4ccccc43)C1=O)oc1ccccc12 (stereo not drawn)	-	-	-	35.5
Cc1cccc(-c2nc(Nc3ccc(N4CCOCC4)cc3)c3ccccc3n2)c1	-	-	-	-
CCCNC(=O)c1cc(C2CCCCN2C(=O)c2cccs2)on1 (stereo not drawn)	.	.	.	-
Nc1c(C(=O)NC2CC2)sc2nc3c(c(-c4ccco4)c12)CC/C3=C/c1ccco1	-	-	103.5	93.3
O=C(NC1CCCCC1)C(c1cccnc1)N(C(=O)CCl)c1cccc(Cl)c1 (stereo not drawn)	-	-	-	-
O=C(O)CCC(=O)N1N=C(c2ccco2)CC1c1cccs1 (stereo not drawn)	-	-	-	-
O=C(/C=C/[C@H]1O[C@@H](n2ccc(=O)[nH]c2=O)[C@H](O)[C@@H]1O)NCc1ccc2c(c1)OCO2	.	.	.	-
CCC1CCCCN1S(=O)(=O)c1ccc(C(=O)Nc2nnc(-c3ccccc3Cl)o2)cc1 (stereo not drawn)	-	-	-	42.5
COC(=O)c1cc(CNC(=O)CCCSc2ccccc2)ccc1OC	-	-	.	-
COc1cc(C(=O)N2Cc3cc4ccccc4nc3C2C)cc(OC)c1OC (stereo not drawn)	.	.	.	-
NC(=O)C1CCN(S(=O)(=O)c2cccc(C(=O)O)c2)CC1	-	32.5	-	-
CC(=O)Nc1ccc(S(=O)(=O)NCC2(N3CCOCC3)CCCCC2)cc1	.	.	.	-
Cc1nc(SCc2nc3ccccc3[nH]2)c2oc3ccc(Br)cc3c2n1	.	.	.	-
SMILES	VIM-2 inh	IMP-1 inhibitor	core dimer inh	NadD block
CN(C#N)c1nc(Cl)nc(Nc2cccc(Cl)c2)n1	9.4	-	-	-
CCCc1cc(NCCOCCO)n2c(nc3ccccc32)c1C#N	.	.	.	-
CN=C1NN=C(c2cc(C)n(-c3ccc(Cl)cc3)c2C)CS1	-	-	65	-
NCCNC(=O)c1c(O)c2cccc3c2n(c1=O)CCC3	11.7	-	.	-
Cc1cccn2c(=O)c3cc(C(=O)N4CCOCC4)n(C)c3nc12	8.2	-	-	-
Cc1ccc(NC(=O)CCN2C(=O)c3cccc([N+](=O)[O-])c3C2=O)c(Br)c1	-	-	-	-
NC1=NC(c2cn(-c3ccccc3)nc2-c2cccs2)n2c(nc3ccccc32)N1 (stereo not drawn)	-	4.9	-	-
CCn1c(SCC(=O)Nc2ccc(N(C)C)cc2)nnc1-c1ccco1	-	-	-	-
CCC(CO)[n+]1c(C)cc(/C=C2\Sc3ccccc3N2Cc2ccccc2)cc1C (stereo not drawn)	-	9.9	-	-
CC(C)C(CCNCc1ccccn1)c1ccc(Cl)cc1 (stereo not drawn)	-	-	-	-
CCCCn1c(N)c(N(CCC(C)C)C(=O)CSc2nncn2-c2ccccc2)c(=O)[nH]c1=O	.	.	.	-
COC(=O)COc1ccc2oc(=O)cc(-c3cc4cccc(OC)c4o3)c2c1	-	9.7	-	-
O=C(NC(Cc1ccccc1)C(=O)O)/C(=C\c1ccc(Cl)cc1)NC(=O)c1ccco1 (stereo not drawn)	-	-	-	-
O=C(CSc1nnc(Cn2nnc(-c3ccccc3)n2)n1-c1ccccc1)Nc1ccccc1	-	4.7	-	-
